High-throughput results from PubChem BioAssay.
This is a sample that favours compounds with a hit; in the whole collection about 12% have one here.
RAM inhibit: blocks the yeast RAM network | S. cerevisiae dse1pr::URA3 reporter, 5-FOA growth OD615, 2 d; analog-sensitive cbk1-as2 kinase mutant strain | inhibition, % at 50 µM | 190,000 tested, 1.8% active;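 active means inhibition above a set limit, 3 SD over mean compound inhibition, cut at about 8.4% in these data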;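 further: 0% = DMSO-only wells with no growth and 100% = 10 µM 1-NA-PP1 full growth; inhibition rescues growth on 5-FOA so higher OD means more RAM inhibition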
ABCG2 block: blocks JC-1 efflux by human ABCG2 transporter; Q9UNQ0; IgMXP3 cells, flow cytometry; inhibition, % at 6.6 µM; 190,000 tested, 0.1% active;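 active means inhibition above 80%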;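 further: 0% = DMSO and 100% = nicardipine control wells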
Target sequence (Q9UNQ0 whole entry, looked up): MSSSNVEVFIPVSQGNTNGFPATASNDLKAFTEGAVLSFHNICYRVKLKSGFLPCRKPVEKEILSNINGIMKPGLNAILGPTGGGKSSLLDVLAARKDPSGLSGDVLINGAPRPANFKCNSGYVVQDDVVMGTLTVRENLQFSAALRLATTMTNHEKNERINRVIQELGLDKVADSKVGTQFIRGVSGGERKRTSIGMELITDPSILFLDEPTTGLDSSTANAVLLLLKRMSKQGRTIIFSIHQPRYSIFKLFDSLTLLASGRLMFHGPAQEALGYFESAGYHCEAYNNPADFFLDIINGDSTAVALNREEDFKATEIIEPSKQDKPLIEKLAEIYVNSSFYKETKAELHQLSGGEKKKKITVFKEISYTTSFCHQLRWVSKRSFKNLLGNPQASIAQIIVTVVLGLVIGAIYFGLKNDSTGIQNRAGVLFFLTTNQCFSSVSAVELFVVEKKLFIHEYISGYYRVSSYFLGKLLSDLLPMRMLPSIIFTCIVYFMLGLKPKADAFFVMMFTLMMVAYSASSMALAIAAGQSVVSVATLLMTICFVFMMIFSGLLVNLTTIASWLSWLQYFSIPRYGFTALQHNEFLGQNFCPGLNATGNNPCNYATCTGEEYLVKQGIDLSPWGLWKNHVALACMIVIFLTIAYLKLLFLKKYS
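Measure – % inhibition of efflux relative to nicardipine and DMSO · Test system – ABCG2 IgMXP3 and barcoded ABCB1 CCRF-Adr cell mix · Control set – nicardipine as high control, DMSO as low control · Compound – one concentration, 6.6 µM final · Signal – flow cytometry of retained JC-1 fluorescence · Timing – 10 min exposure at 25 °C with rotation, no wash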
ABCB1 block: inhibitors of human ABCB1 transporter, ABCG2 counter-screen; P08183; inhibition, % at 6.6 µM; CCRF-Adr cells, JC-1 efflux, flow cytometry; 190,000 tested, 0.067% active; in the data active means inhibition above about 40%;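 further: 0% = vehicle and 100% = reference inhibitor; higher value means more JC-1 retained so stronger ABCB1 efflux block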
WT yeast gro inh: growth inhibition of WT yeast, mitochondrial fusion screen; 190,000 tested, 2.1% active; mitochondrial fusion phenotypic screen, WT strain; inhibition, % at 10 µM; AID 1362; in the data active means inhibition above about 58%; tested in S. cerevisiae
Lmaj promast: Leishmania major promastigote growth inhibition | AID 1063 | inhibition, % at 10 µM | Leishmania major promastigotes, resazurin fluorescence viability | 200,000 tested, 9% active; in the data active means inhibition above about 50%;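 further: promastigotes grown with compound for 44 hours at 28 °C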
* marks the source's active call; other numbers are inactive results; / = no result given.

SMILES | RAM inhibit | ABCG2 block | ABCB1 block | WT yeast gro inh | Lmaj promast
CC1(C)CCCN(C(=O)N2c3ccccc3Sc3ccccc32)C1 | 11.4* | -0.2 | -0.1 | -1.4 | 5.5
CCNC(=S)N/N=C/c1cn(Cc2ccc(F)cc2)c2ccccc12 | 0.1 | 17.2 | 1.0 | -5.0 | 15.5
Cc1[nH]nc2c1C(c1ccsc1)C(C#N)=C(N)O2 (configuration not stated) | 0.8 | -0.1 | 0.0 | -2.5 | 56.9*
CCOC(=O)C1(CCc2ccccc2)CCN(C2Cc3ccccc3C2)CC1 | -1.1 | 5.0 | 6.1 | 13.3 | 80.7*
CC1=NOC(=O)/C1=C/c1ccc(N(C)C)cc1 | 0.6 | 26.8 | -1.7 | 10.5 | 10.1
OC(COCc1cccs1)CN1CCN(c2ccccc2Cl)CC1 (configuration not stated) | 0.9 | 0.0 | -0.1 | -9.3 | 2.4
CC(C)CCn1c(COc2ccccc2)n[nH]c1=S | 2.0 | 0.7 | -0.1 | 29.8 | -3.5
O=C(O)CCCN=Cc1c(O)c2ccccc2oc1=O | 2.3 | 0.6 | 0.4 | 8.2 | -7.0
CCN(CC)S(=O)(=O)c1ccc(C)c(NC(=S)NNC(=O)C2CC2)c1 | 0.8 | -6.2 | 0.1 | -9.4 | 39.5
Cc1ccc(-c2noc(CSc3nnc(Cc4ccccc4)n3-c3cccc(C)c3)n2)cc1 | 5.6 | -0.6 | 0.4 | 0.9 | 80.2*
CC(Sc1ccc2c(c1)OCCO2)C(=O)Nc1ccc(N2CCOCC2)cc1 (configuration not stated) | -0.5 | 10.8 | 1.9 | -11.4 | 3.8
CC(=O)n1cc(C(C[N+](=O)[O-])SCCN)c2ccccc21 (configuration not stated) | -1.7 | -1.1 | -0.4 | 22.8 | 21.8
Cc1[nH]c2ccccc2c1C(=O)CN1CCCC1 | -0.2 | 1.8 | 0.5 | -4.2 | 7.7
O=C(Nc1cccc(Cl)c1)N1CCN(Cc2ccccc2)CC1 | 0.9 | 1.8 | 0.5 | -13.1 | 1.2
CC(C)c1[nH]nc2c1C(c1cccs1)C(C#N)=C(N)O2 (configuration not stated) | 2.6 | -0.9 | -0.2 | -2.9 | 59.5*
CCCCC(NC(=O)c1ccc(Cl)cc1)C(=O)O (configuration not stated) | 0.9 | 1.5 | 0.7 | -4.1 | 85.9*
Cc1cccc(/C(N)=N/OC(=O)N2CCOCC2)c1 | 0.3 | 0.6 | 0.2 | -5.5 | 56.3*
CSc1ccc(S(=O)(=O)Nc2ccc(S(=O)(=O)Nc3ccc(C)cc3)cc2)cc1 | 8.3 | -1.4 | -0.1 | -3.8 | -7.2
CCC(C)(C(=O)NC1CCCC1)N(C(=O)CNC(=O)c1ccccc1)c1c(C)n(C)n(-c2ccccc2)c1=O (configuration not stated) | 3.5 | 0.5 | 0.0 | 8.4 | -1.5
CCOC(=O)C1=C(c2ccccc2)Nc2ncnn2C1c1cc(OC)ccc1OC (configuration not stated) | -0.3 | 3.6 | 1.6 | 10.3 | 99.6*
COC(=O)C1=C(CN2CCc3ccccc32)NC(=O)NC1c1cc(C)ccc1C (configuration not stated) | 1.6 | 9.3 | 1.8 | 11.4 | 70.4*
CCOC(=O)c1sc(NC(=O)CCN2CCN(C)CC2)c(C(=O)OCC)c1C | 1.8 | 4.3 | 2.7 | 1.9 | 100.3*
OC(COc1c(Cl)cc(Cl)cc1Cl)CN1CCCCC1 (configuration not stated) | -1.0 | 1.9 | 0.6 | -3.0 | 96.7*
Cc1ccc(-c2[nH]nc3c2C(c2ccsc2)C(C#N)=C(N)O3)cc1 (configuration not stated) | 3.0 | 0.0 | -0.1 | 4.9 | 6.7
O=C(/C=C/c1ccc(O)cc1)c1ccc(O)cc1O | 0.8 | 2.5 | -0.3 | -4.8 | 84.7*
S=C(NCCSCc1ccc(Cl)cc1)Nc1ccccc1 | 4.5 | 3.8 | 0.6 | 78.8* | 22.1
CC(C)CC(=O)NC(=S)N(Cc1ccccc1)Cc1ccccc1 | 2.4 | -0.8 | -0.1 | 64.2* | 18.9
Cc1cc(Nc2ccccc2)nn1C(=O)c1ccc(Cl)cc1 | -0.1 | 0.6 | 0.1 | 80.2* | -0.6
